This is an account of results in ChEMBL document CHEMBL4411319, “Discovery of Macrocyclic Inhibitors of Apurinic/Apyrimidinic Endonuclease 1” (J Med Chem, 2019).

For experiment [1], the target named is T1, DNA repair nuclease/redox regulator APEX1 (Homo sapiens, UniProt P27695). The experiment in a line: Inhibition of APE1 in human ST8814 cells assessed as effect on MMS-induced DNA damage by measuring tail DNA level at 100 uM after 1 hr in presence of MMS by comet assay. More on the design: scale not given: the % may be the effect or the level left. Format: cell-based. The method in brief:
(§1)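 Malignant peripheral nerve sheath tumor ST8814 cells seeded at 130,000/well in DMEM + 10% FBS and grown overnight. Treated 1 h at 37 °C in Opti-MEM with compound (100 μM or EC30) alone or with 1.0 mM MMS. Trypsinized, then alkaline comet assay: lysis 60 min, unwinding at pH 13 for 20 min, electrophoresis at 1 V/cm for 30 min, SYBR Gold stain. Percent tail DNA averaged over 20 comets; two independent experiments.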

A short description of experiment [2]: Induction of DNA damage in human ST8814 cells measuring tail DNA level at 100 uM after 1 hr in presence of MMS by comet assay (reference value: 16%). Type of experiment: functional. The method in brief:
as §1

Experiment [3] in a line: Cytotoxicity against human Pa02C cells after 48 hrs by Alamar Blue-based assay. Format: functional, cell-based. The method in brief:
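Patient-derived pancreatic Pa02c cells, low passage, kept in DMEM with 10% FBS. Plated at 2000 cells/well on poly-D-lysine-coated plates and grown overnight at 37 °C, 5% CO2. Dosed in 5% FBS DMEM from 100 μM, 1:2 serial dilution, 5 points, with DMSO vehicle and drug-background wells. Grown 48 h, then fresh medium with 10% Alamar Blue for 4 h and fluorescence read. Background subtracted, normalized to media alone, mean with standard error.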
(The colour change of resazurin is a common sign of viable cells or microbes.)

The target in experiment [4] is T1, DNA repair nuclease/redox regulator APEX1. Nature of the experiment: Inhibition of full length human APE1 assessed as reduction in endonuclease activity by measuring DNA cleavage of abasic sites using 6-FAM labelled two annealed oligonucleotides as AP site mimic substrate by fluorescence-based assay. The procedure, abridged:
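Purified full-length APE1 (0.25-1.25 nM) added at once to 50 nM annealed duplex: 5'-6-FAM-labelled AP-site-mimic strand paired with a quencher-labelled strand. Buffer 50 mM Tris, 1 mM MgCl2, 50 mM NaCl, pH 7.5. Compound in triplicate, 10-point 1:2 dilution from 100 μM. Fluorescence from cleavage read kinetically at five 1-min intervals. Reaction rate compared with DMSO vehicle.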

T1 sequence (P27695 whole entry): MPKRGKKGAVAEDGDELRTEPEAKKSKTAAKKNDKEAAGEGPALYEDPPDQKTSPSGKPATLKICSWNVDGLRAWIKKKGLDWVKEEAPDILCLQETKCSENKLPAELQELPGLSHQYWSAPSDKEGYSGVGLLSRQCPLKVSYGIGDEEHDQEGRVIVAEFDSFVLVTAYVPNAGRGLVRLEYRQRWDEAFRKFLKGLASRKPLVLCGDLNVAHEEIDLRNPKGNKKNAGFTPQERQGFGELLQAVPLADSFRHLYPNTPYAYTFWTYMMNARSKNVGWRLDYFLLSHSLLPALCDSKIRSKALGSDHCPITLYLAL

Turning to `Cc1ccc([C@@H]2CC(=O)N[C@@H](Cc3c[nH]c4ccccc34)C(=O)N[C@@H](c3cccn3S(=O)(=O)c3ccc(C)cc3)[C@@H](C)/C=C/CC(=O)N2)cc1`, the Activity in experiment [1] came out at 40%; in experiment [2], 20%. Also, the EC50 – broadly, the concentration needed to bring the measured effect to its halfway point – in experiment [3] is more than 100 µM. For the same compound, the IC50 – broadly, the concentration at which inhibition is half-maximal – in experiment [4] turned out to be 2.5 µM.
In experiment [3], `Cc1ccc(S(=O)(=O)n2cccc2[C@@H]2NC(=O)[C@H](Cc3c[nH]c4ccccc34)NC(=O)C[C@H](CCc3ccccc3)NC(=O)C/C=C/[C@@H]2C)cc1` had an EC50 of more than 100 µM. Also, the IC50 in experiment [4] amounted to 2.6 µM.
The like results for `Cc1ccc(S(=O)(=O)n2cccc2[C@@H]2NC(=O)[C@H](Cc3c[nH]c4ccccc34)NC(=O)C[C@@H](Cc3ccc(Cl)cc3)NC(=O)C/C=C/[C@@H]2C)cc1` were, in that order, more than 100 µM and 1.9 µM.
The like results for `C[C@H]1/C=C/CC(=O)N[C@H](c2ccc(Cl)cc2)CC(=O)N[C@@H](Cc2c[nH]c3ccccc23)C(=O)N[C@H]1c1ccccc1` were, in that order, 22 µM and more than 100 µM.
The like results for `C[C@H]1/C=C/CC(=O)N[C@H](c2ccc(F)cc2)CC(=O)N[C@@H](Cc2c[nH]c3ccccc23)C(=O)N[C@H]1c1ccccc1` were, in that order, 36.2 µM and 55.1 µM.
Turning to `C[C@H]1/C=C/CC(=O)OCCC(Oc2ccc3c(c2)OCO3)C(=O)N[C@@H](Cc2c[nH]c3ccccc23)C(=O)N[C@H]1c1ccccc1` (stereo partly specified), in experiment [4], the IC50 came to 1.8 µM and the inhibition result is “Dose-dependent effect”.
Consider `Cc1ccc(S(=O)(=O)n2cccc2[C@@H]2NC(=O)[C@H](Cc3c[nH]c4ccccc34)NC(=O)CCCCOC(=O)C/C=C/[C@@H]2C)cc1`, for which the Activity in experiment [1] turned out to be 27%; in experiment [2] it was 26%. In experiment [3], this compound returned an EC50 of more than 100 µM. Moreover, the IC50 in experiment [4] was 9.3 µM.
Consider `Cc1ccc(S(=O)(=O)n2cccc2[C@@H]2NC(=O)[C@H](Cc3c[nH]c4ccccc34)NC(=O)C(Oc3ccc(C(F)(F)F)cc3)CCOC(=O)C/C=C/[C@@H]2C)cc1` (stereo partly specified), for which, in experiment [4], the IC50 is 2.5 µM and the inhibition result is “Dose-dependent effect”.
In experiment [3], `Cc1ccc(S(=O)(=O)n2cccc2[C@@H]2NC(=O)[C@H](Cc3c[nH]c4ccccc34)NC(=O)C[C@@H](c3cccc(C(F)(F)F)c3)NC(=O)C/C=C/[C@@H]2C)cc1` returned an EC50 of 6.7 µM. Also, the IC50 in experiment [4] is 52.6 µM.
In experiment [3], `Cc1ccc(S(=O)(=O)n2cccc2[C@@H]2NC(=O)[C@H](Cc3c[nH]c4ccccc34)NC(=O)CCCNC(=O)C/C=C/[C@@H]2C)cc1` showed an EC50 of 35 µM. In addition, the IC50 in experiment [4] turned out to be 29.2 µM.
Take `Cc1ccc(S(=O)(=O)n2cccc2[C@@H]2NC(=O)[C@H](Cc3c[nH]c4ccccc34)NC(=O)CCNC(=O)C/C=C/[C@@H]2C)cc1`: the Activity in experiment [1] worked out at 96%; in experiment [2], 12%. In experiment [3], this compound yielded an EC50 of 58.4 µM. Moreover, the IC50 in experiment [4] is 33.2 µM.
Take `C[C@H]1/C=C/CC(=O)N[C@H](c2ccc(C(F)(F)F)cc2)CC(=O)N[C@@H](Cc2c[nH]c3ccccc23)C(=O)N[C@H]1c1ccccc1`: the Activity in experiment [1] was determined as 67%; in experiment [2] it was 12%. Moreover, the concentration for a half-maximal effect (EC50) in experiment [3] is 58.5 µM. The IC50 in experiment [4] is 26.5 µM.
Compound `Cc1ccc(S(=O)(=O)n2cccc2[C@@H]2NC(=O)[C@H](Cc3c[nH]c4ccccc34)NC(=O)CCCOC(=O)C/C=C/[C@@H]2C)cc1` registered an EC50 in experiment [3] of more than 100 µM. The half-maximal inhibitory concentration (IC50) in experiment [4] came to 10.6 µM.
In the case of `Cc1ccc(S(=O)(=O)n2cccc2[C@@H]2NC(=O)[C@H](Cc3c[nH]c4ccccc34)NC(=O)C(c3ccccc3)CCOC(=O)C/C=C/[C@@H]2C)cc1` (stereo partly specified), in experiment [4], the inhibition result is “Dose-dependent effect”.
`CC(=O)Nc1sc2c(c1-c1nc3ccccc3s1)CCN(C(C)C)C2`: the values for the Activity in experiment [1] and in experiment [2] were 34% and 17%, respectively.
Regarding `C[C@H]1/C=C/CC(=O)OCCCCC(=O)N[C@@H](Cc2c[nH]c3ccccc23)C(=O)N[C@H]1c1ccccc1`, the concentration for a half-maximal effect (EC50) in experiment [3] is more than 50 µM. Also, in experiment [4], the IC50 came to 63.5 µM.
For `Cc1ccc(S(=O)(=O)n2cccc2[C@@H]2NC(=O)[C@H](Cc3c[nH]c4ccccc34)NC(=O)C[C@@H](c3ccc(Cl)cc3)NC(=O)C/C=C/[C@@H]2C)cc1`, in that order: more than 100 µM and 12.1 µM.
Turning to `Cc1ccc(S(=O)(=O)n2cccc2[C@@H]2NC(=O)[C@H](Cc3c[nH]c4ccccc34)NC(=O)C[C@@H](c3ccc(C(F)(F)F)cc3)NC(=O)C/C=C/[C@@H]2C)cc1`, the Activity in experiment [1] is 95%; in experiment [2], 18%. The compound also displayed an EC50 in experiment [3] of more than 100 µM. Also, the IC50 in experiment [4] is 1.3 µM.
In experiment [3], `Cc1ccc(S(=O)(=O)n2cccc2[C@@H]2NC(=O)[C@H](Cc3c[nH]c4ccccc34)NC(=O)CCCCNC(=O)C/C=C/[C@@H]2C)cc1` yielded an EC50 of more than 100 µM. Besides, the IC50 in experiment [4] was more than 50 µM.
The like results for `C[C@H]1/C=C/CC(=O)OCCCC(=O)N[C@@H](Cc2c[nH]c3ccccc23)C(=O)N[C@H]1c1ccccc1` were, in that order, more than 100 µM and more than 100 µM.
The like results for `Cc1ccc(S(=O)(=O)n2cccc2[C@@H]2NC(=O)[C@H](Cc3c[nH]c4ccccc34)NC(=O)C[C@@H](c3ccc(F)cc3)NC(=O)C/C=C/[C@@H]2C)cc1` were, in that order, more than 100 µM and 5.7 µM.
For the compound `Cc1ccc(S(=O)(=O)n2cccc2[C@@H]2NC(=O)[C@H](Cc3c[nH]c4ccccc34)NC(=O)C(Oc3ccccc3)CCOC(=O)C/C=C/[C@@H]2C)cc1` (stereo partly specified), the inhibition entry in experiment [4] is “Dose-dependent effect”.
On to `Cc1ccc(S(=O)(=O)n2cccc2[C@@H]2NC(=O)[C@H](Cc3c[nH]c4ccccc34)NC(=O)C[C@@H](CCc3ccccc3)NC(=O)C/C=C/[C@@H]2C)cc1`, for which the figures for the Activity in experiment [1] and in experiment [2] were 54% and 12%, respectively. Moreover, the EC50 in experiment [3] is more than 100 µM. In addition, the IC50 in experiment [4] was 2.7 µM.
